{"data": "Measured values of several laboratories", "target": "Muscarinic acetylcholine receptor M1 (CHRM1, Homo sapiens, UniProt P11229)", "concentration": "10 µM", "One construct used (P11229 1-460)": "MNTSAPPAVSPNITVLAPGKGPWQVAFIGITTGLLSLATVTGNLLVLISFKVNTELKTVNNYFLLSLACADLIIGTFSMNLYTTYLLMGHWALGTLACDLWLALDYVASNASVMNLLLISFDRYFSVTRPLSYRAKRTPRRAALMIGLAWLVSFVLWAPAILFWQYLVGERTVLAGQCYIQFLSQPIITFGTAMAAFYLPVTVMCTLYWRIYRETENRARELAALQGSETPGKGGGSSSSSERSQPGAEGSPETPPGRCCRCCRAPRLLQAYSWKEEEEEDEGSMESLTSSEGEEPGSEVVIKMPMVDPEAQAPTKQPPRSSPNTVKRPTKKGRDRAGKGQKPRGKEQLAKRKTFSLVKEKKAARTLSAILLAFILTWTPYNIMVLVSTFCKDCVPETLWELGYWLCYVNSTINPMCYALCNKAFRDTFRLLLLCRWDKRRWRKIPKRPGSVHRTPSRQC", "note": "Compare with care: the assays were run in different laboratories."}
{"Compound": "Clc1ccc2c(C3CCN(CCc4c[nH]c5ccccc45)CC3)c[nH]c2c1", "effect on": "ligand displacement", "method": "radioligand", "inhibition": "31%"}
{"Compound": "c1ccc(C(NCCNC(c2ccccc2)c2ccccc2)c2ccccc2)cc1", "effect on": "cell-free assay", "inhibition": "21%"}
{"Compound": "COc1ccc2cc(OCC3(C(=O)O)CN(C(=O)c4ccc(F)cc4)C3)ccc2c1", "effect on": "ligand displacement", "inhibition": "-0.03%"}
{"Compound": "CC(C)N1CCC[C@H]1CNC(=O)c1cn(C2CCCC2)c(=O)c2c1c1ccccc1n2C", "effect on": "ligand displacement", "method": "radioligand", "inhibition": "-1%"}
{"Compound": "CN1CC[C@]2(C)c3cc(OC(=O)Nc4ccccc4)ccc3N(C)[C@H]12", "effect on": "ligand displacement", "method": "radioligand", "inhibition": "0%"}
{"Compound": "C[C@H](C(=O)N[C@H]1COc2ccccc2[C@@H]1S(C)(=O)=O)c1ccc(F)cc1", "effect on": "cell-free assay", "inhibition": "-7%"}
{"Compound": "CCN(CC)CCCC[C@H](NC(=O)[C@H](CC(C)C)NC(=O)[C@H](C)NC(=O)[C@H](Cc1ccccc1)NC(=O)c1ccc(C(C)(C)C)cc1)C(=O)N[C@@H](CO)C(=O)OC", "effect on": "ligand displacement", "method": "radioligand", "inhibition": "1%"}
{"Compound": "CS(=O)(=O)c1cc(C2(NC(=O)c3cncc4c3cnn4-c3ccc(F)cc3)CC2)ccn1", "effect on": "cell-free assay", "inhibition": "-14.8%"}
{"Compound": "COCc1c(-c2cc3cc(C)cc(OC)c3s2)c2c(N)ncnn2c1CN1CCNC(=O)C1", "effect on": "ligand displacement", "method": "radioligand", "inhibition": "6%"}
